# Results of several laboratories.
# Each line is one published result; the experiments were not run side by side.
# Effect on: cell growth or viability
SMILES,cell line,method,time,setting,measurement,value
COc1ccc(OCc2ccc([N+](=O)[O-])cc2)cc1-c1c[nH]c2ncc(-c3cncc(C(=O)N(C)C)c3)cc12,K562,MTT,72 h,,GI50,697 nM
C=C(F)C(=O)N1CCN(c2nc(OC[C@@H]3CCCN3C)nc3c2CCN(c2cccc4cccc(Cl)c24)C3)C[C@@H]1CC#N,HCT-15,ATP luminescence,,3D culture,IC50,> 1000 nM
COc1cc2c3c(n(CCCNCCO)c(=O)c2cc1OC)-c1nc2c(cc1C3=O)OCO2,K562,MTS,72 h,,IC50,196 nM
CCN(c1cc(-c2ccc(CN3CCOCC3)cc2)cc(C(=O)NCc2c(C)cc(C)[nH]c2=O)c1C)C1CCOCC1,HT-1376,ATP luminescence,18 days,,GI50,385 nM
CN(C)C(=O)c1cncc(-c2cnc3[nH]cc(-c4ccccc4C(F)(F)F)c3c2)c1,K562,MTT,72 h,,GI50,453 nM
C=CC(=O)N1CCN(c2nc(=O)n(-c3c(C)ccnc3C(C)C)c3nc(-c4c(O)cccc4F)c(F)cc23)[C@@H](C)C1,NCI-H1373,ATP luminescence,,,IC50,48.4 nM
CCC[C@H]1NC(=O)[C@H](Cc2cc(Cl)ccc2-c2cnn(C)c2)N(C)C(=O)[C@H](CC(C)C)NC(=O)[C@@H](N(C)C(=O)[C@H](CCCCN2CCOCC2)NC(=O)[C@@H](c2cccnc2)C2CCCCC2)CCCCNC1=O,NCI-H446,MTT,5 days,,GI50,4200 nM
C=CC(=O)NC1CCN(c2ncc3ncnc(Nc4ccc(Oc5ccc6c(c5)ncn6C)c(C)c4)c3n2)CC1,COR-L88,,,,EC50,313 nM
CN(C)C(=O)c1cncc(-c2cnc3[nH]cc(-c4ccccc4C#N)c3c2)c1,K562,MTT,72 h,,GI50,591 nM
C=CC(=O)c1cccnc1Nc1cccc(C(F)(F)F)c1,HCT-15,SRB,48 h,,GI50,15400 nM
O=C(C=Cc1ccccc1)Nc1cc(-c2ccnc(N3CCC(O)CC3)c2)ccn1,MCF-10A,MTT,72 h,,IC50,3330 nM
CCCN1C(=O)[C@H](CC(C)C)NC(=O)[C@@H](N(C)C(=O)[C@H](CC2CCC2)NC(=O)[C@@H]2C[C@@H](F)CN2C(=O)[C@@](C)(O)C(F)(F)F)CCCCNC(=O)C2(CC2)NC(=O)[C@@H]1Cc1cc(Cl)ccc1Cl,NCI-H446,MTT,5 days,,GI50,28 nM
O=C(O)c1ccccc1Nc1cccc(C(F)(F)F)c1,HCT-15,SRB,48 h,,GI50,> 30000 nM
COc1cc2c3c(n(CCCn4ccnc4)c(=O)c2cc1OC)-c1nc2c(cc1C3=O)OCO2,K562,MTS,72 h,,IC50,580 nM
COc1ccc(N)cc1-c1c[nH]c2ncc(-c3cncc(C(=O)N(C)C)c3)cc12,K562,MTT,72 h,,GI50,175 nM
O=C(O)c1cccnc1Nc1cccc(C(F)(F)F)c1,HCT-15,SRB,48 h,,GI50,> 30000 nM
O=C(NO)c1ccc(CNc2nc3cccc(-c4ccc5c(c4)OCO5)n3n2)cc1,SN12C,SRB,,,GI50,720 nM
